Data: ChEMBL document CHEMBL1131193, “Selective tight binding inhibitors of trypanosomal glyceraldehyde-3-phosphate dehydrogenase via structure-based drug design” (J Med Chem, 1998)

Key:
[1] = Inhibitory activity measured for Glyceraldehyde-3-phosphate dehydrogenase (GAPDH) in Leishmania. mexicana
Outline: (§1)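 Recombinant glycosomal GAPDH of L. mexicana, T. cruzi or T. brucei; human enzyme from erythrocytes. NADH formation followed at 340 nm, 21 °C, in 0.1 M triethanolamine-HCl pH 7.6 with DTT, NaN3, MgSO4, EDTA, 10 mM K2HPO4, 0.8 mM glyceraldehyde-3-phosphate, 0.19 mM NAD+, 5% DMSO. Reaction started with enzyme. IC50 from 0–1 min initial rates at ≥5 inhibitor levels versus DMSO control.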

[2] = Inhibitory activity was measured for Glyceraldehyde-3-phosphate dehydrogenase in Trypanosoma brucei; outline: as §1
[3] = Inhibitory activity was measured for Glyceraldehyde-3-phosphate dehydrogenase in Trypanosoma cruzi.; outline: as §1
[4] = target: Glyceraldehyde-3-phosphate dehydrogenase (Homo sapiens, UniProt P04406); assay: Inhibitory activity was measured for Glyceraldehyde-3-phosphate dehydrogenase in human(erythrocytes); format: cell-based; outline: as §1
Sequence of Glyceraldehyde-3-phosphate dehydrogenase (P04406 whole entry): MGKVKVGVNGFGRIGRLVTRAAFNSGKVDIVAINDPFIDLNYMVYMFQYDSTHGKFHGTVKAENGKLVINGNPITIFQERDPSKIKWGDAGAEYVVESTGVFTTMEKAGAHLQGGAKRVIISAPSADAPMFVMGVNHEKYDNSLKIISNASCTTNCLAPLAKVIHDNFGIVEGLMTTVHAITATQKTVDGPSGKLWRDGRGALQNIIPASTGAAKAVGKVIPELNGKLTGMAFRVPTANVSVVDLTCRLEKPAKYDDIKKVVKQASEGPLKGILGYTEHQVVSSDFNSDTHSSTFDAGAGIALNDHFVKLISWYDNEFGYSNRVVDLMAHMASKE

[5] = system: GAPDH (Leishmania mexicana); assay: Inhibitory activity was measured for Glyceraldehyde-3-phosphate dehydrogenase (up to 10 mM
[6] = Inhibitory activity was measured for Glyceraldehyde-3-phosphate dehydrogenase (GAPDH) in Leishmania. mexicana.
[7] = system: GAPDH (Leishmania mexicana); assay: Inhibitory activity was measured for Glyceraldehyde-3-phosphate dehydrogenase (up to 10 mM; remark: listed apart in the source

| Compound | IC50 [1] [µM] | other results |
| --- | --- | --- |
| Nc1ccc(CNc2ncnc3c2ncn3[C@@H]2O[C@H](CO)[C@@H](O)[C@H]2O)cc1 | 3100 | – |
| CCC(C)CNc1ncnc2c1ncn2C1O[C@H](CO)[C@@H](O)[C@H]1O (some centres not stated) | > 5400 | – |
| CC(C)=CCNc1ncnc2c1ncn2[C@@H]1O[C@H](CO)[C@@H](O)[C@H]1O [RIBOPRINE] | > 5000 | – |
| CC(C)(C)Nc1ncnc2c1ncn2C1O[C@H](CO)[C@@H](O)[C@H]1O (some centres not stated) | – | IC50 [5]: Not Active |
| CCCCCNc1ncnc2c1ncn2[C@@H]1O[C@H](CO)[C@@H](O)[C@H]1O | – | IC50 [5]: Not Active |
| CC(CO)CCNc1ncnc2c1ncn2C1O[C@H](CO)[C@@H](O)[C@H]1O (some centres not stated) | 3400 | – |
| OC[C@H]1O[C@@H](n2cnc3c(NCc4ccccc4)ncnc32)[C@H](O)[C@@H]1O [N6-BENZYLADENOSINE] | 4200 | – |
| Nc1ncnc2c1ncn2[C@@H]1O[C@H](CO)[C@@H](O)[C@H]1O [ADENOSINE] | 50000 | – |
| CC(C)CCNc1ncnc2c1ncn2[C@@H]1O[C@H](CO)[C@@H](O)[C@H]1O | – | IC50 [6]: 3.7 mM |
| CC(C)Nc1ncnc2c1ncn2[C@@H]1O[C@H](CO)[C@@H](O)[C@H]1O | – | IC50 [7]: Not Active |
| OC[C@H]1O[C@@H](n2cnc3c(NC4CCCCCC4)ncnc32)[C@H](O)[C@@H]1O | 1800 | – |
| CCCC(C)Nc1ncnc2c1ncn2C1O[C@H](CO)[C@@H](O)[C@H]1O (some centres not stated) | – | IC50 [5]: Not Active |
| OC[C@H]1O[C@@H](n2cnc3c(NC4CCCC4)ncnc32)[C@H](O)[C@@H]1O [N6-CYCLOPENTYLADENOSINE] | > 5000 | – |

Second part, led by results:

| IC50 [1] [µM] | Compound | other results |
| --- | --- | --- |
| 700 | Cc1cccc(CNc2ncnc3c2ncn3[C@@H]2O[C@H](CO)[C@@H](O)[C@H]2O)c1 | – |
| 650 | Nc1ncnc2c1ncn2[C@@H]1O[C@H](CO)[C@@H](O)[C@H]1NC(=O)c1cc(O)cc(O)c1 | – |
| 25 | COc1cccc(C(=O)N[C@@H]2[C@H](O)[C@@H](CO)O[C@H]2n2cnc3c(NCc4cc(C)ccc4C)ncnc32)c1 | – |
| 360 | OC[C@H]1O[C@@H](n2cnc3c(NC4CCCc5ccccc54)ncnc32)[C@H](O)[C@@H]1O (some centres not stated) | – |
| 4 | COc1cccc(C(=O)N[C@@H]2[C@H](O)[C@@H](CO)O[C@H]2n2cnc3c(NCc4ccccc4C)ncnc32)c1 | IC50 [2]: 30 µM; IC50 [3]: 30 µM; IC50 [4]: > 270 µM |
| 16 | COc1cccc(C(=O)N[C@@H]2[C@H](O)[C@@H](CO)O[C@H]2n2cnc3c(NCc4ccccc4)ncnc32)c1 | IC50 [2]: 220 µM; IC50 [3]: 159 µM; IC50 [4]: > 530 µM |
| 25 | COc1cccc(C(=O)N[C@@H]2[C@H](O)[C@@H](CO)O[C@H]2n2cnc3c(NCc4ccccc4OC)ncnc32)c1 | – |
| 340 | OCc1ccccc1Sc1ccccc1CNc1ncnc2c1ncn2C1O[C@H](CO)[C@@H](O)[C@H]1O (some centres not stated) | – |
| 700 | Cc1ccccc1CNc1ncnc2c1ncn2[C@@H]1O[C@H](CO)[C@@H](O)[C@H]1O [METRIFUDIL] | – |
| 850 | Nc1ncnc2c1ncn2[C@@H]1O[C@H](CO)[C@@H](O)[C@H]1NC(=O)c1cccc(O)c1 | – |
| 600 | COc1cccc(C(=O)N[C@@H]2[C@H](O)[C@@H](CO)O[C@H]2n2cnc3c(N)ncnc32)c1O | – |
| 1200 | COc1cccc(C(=O)N[C@@H]2[C@H](O)[C@@H](CO)O[C@H]2n2cnc3c(NC(=O)C(C)C)ncnc32)c1 | – |
| 250 | Nc1ncnc2c1ncn2[C@@H]1O[C@H](CO)[C@@H](O)[C@H]1NC(=O)c1cc(O)c(O)c(O)c1 | – |
| 5.5 | COc1cccc(C(=O)N[C@@H]2[C@H](O)[C@@H](CO)O[C@H]2n2cnc3c(NCc4cccc(C)c4C)ncnc32)c1 | – |
| 150 | OC[C@H]1O[C@@H](n2cnc3c(NCc4cccc5ccccc45)ncnc32)[C@H](O)[C@@H]1O | – |
| 800 | COc1cccc(C(=O)N[C@@H]2[C@H](O)[C@@H](CO)O[C@H]2n2cnc3c(N)ncnc32)c1 | – |
| 240 | OC[C@H]1OC(n2cnc3c(NC(c4ccccc4)c4ccccc4)ncnc32)[C@H](O)[C@@H]1O (some centres not stated) | – |
| 500 | COc1cc(C(=O)N[C@@H]2[C@H](O)[C@@H](CO)O[C@H]2n2cnc3c(N)ncnc32)ccc1O | – |
